The nature of assay [1]: inhibitors of TNFa-induced NFkB p65 translocation, primary screen, imaging, HUVEC, MLSMR starter and 10KST1 sets (AID 438;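 active = inhibition above 20% together with a positive visual image hit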;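 also: compound added about 3h40 before a 20 min TNFalpha stimulation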;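 as to inhibition: signal is the nuclear over cytoplasmic p65 intensity ratio per well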). As to conditions: HUVEC TNFa-induced p65 nuclear translocation; cell count: measured here: nuclei count (cytotoxicity indicator), at 2.08 µM; inhibition: at 2 µM, stronger effect = higher value, 0% TNFa-plus-vehicle, 100% no-TNFa wells.
The nature of assay [2]: inhibitors of E-selectin induction by TNFa, primary screen, imaging, HUVEC, immunofluorescence, MLSMR starter and 10KST1 sets (AID 487;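 active = visually confirmed hit in the image check and inhibition above 20%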;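 as to inhibition: signal is fraction of cell area covered by stained E-selectin grains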;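 as to nuclei count: 100% = median nuclei count of all wells on the same plate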). To be noted: HUVEC TNFalpha-induced E-selectin immunofluorescence imaging, at 2 µM; inhibition: stronger effect = higher value; nuclei count: measured here: cell number, toxicity.
Assay [3] in a line: DUSP6 inhibitors restoring Erk phosphorylation by chemical complementation, primary imaging in DUSP6-transfected HeLa (AID 609).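 As to inhibition: phospho-Erk level distribution per well compared with pooled transfected vehicle control wells.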 As to conditions: HeLa MKP-3 transfected, phospho-Erk imaging KS statistic, at 10 µM, cells stimulated with TPA for 15 min.
The target of assay [4] is Dual specificity protein phosphatase 6 (Homo sapiens) (UniProt Q16828). The description is as above. As to conditions: HeLa MKP-3 transfected, phospho-Erk imaging KS statistic; at 10 µM; stronger effect = higher value; cells stimulated with TPA for 15 min.
Chain of Dual specificity protein phosphatase 6 (Homo sapiens) (Q16828 whole entry, looked up): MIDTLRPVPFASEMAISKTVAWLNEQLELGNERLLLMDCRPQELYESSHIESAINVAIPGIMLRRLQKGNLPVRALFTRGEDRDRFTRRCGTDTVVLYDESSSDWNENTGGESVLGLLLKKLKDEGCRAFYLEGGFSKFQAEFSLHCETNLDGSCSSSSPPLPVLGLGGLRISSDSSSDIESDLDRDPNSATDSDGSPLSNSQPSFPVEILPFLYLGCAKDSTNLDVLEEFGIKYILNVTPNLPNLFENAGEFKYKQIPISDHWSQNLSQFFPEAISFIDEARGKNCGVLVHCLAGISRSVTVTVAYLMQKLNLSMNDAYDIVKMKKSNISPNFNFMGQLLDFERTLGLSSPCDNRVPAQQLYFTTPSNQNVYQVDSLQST
Assay [5] has as its target Voltage-gated potassium channel subunit beta-2 (Rattus norvegicus) (UniProt P62483). In words: KvBeta enzyme negative modulators, primary screen, biochemical, NADPH fluorescence (AID 622;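 active = fluorescence slope higher than the sample average by over 3 SD, cut at about -0.22 in these data, passing the limit was not always enough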;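 also: slope of raw intensity against log time taken from 70 to 1610 s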). To be noted: recombinant KvBeta, 4-cyanobenzaldehyde reduction, at 10 µM, stronger effect = higher value.
Assay [6] has the same target. In words: KvBeta positive modulators, primary screen, biochemical, NADPH fluorescence (AID 623;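 active = NADPH fluorescence slope more negative than the mean of all samples by about 3 SD, 99.7% confidence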;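 also: fluorescence intensity change per second fitted from 20 to 320 s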). To be noted: Recombinant KvBeta, NADPH fluorescence decrease slope, 10 min; at 10 µM; stronger effect = lower value.
Assay [7] has as its target Muscarinic acetylcholine receptor M4 (Homo sapiens) (UniProt P08173). In words: compounds altering M4/GIRK thallium flux, either direction, primary screen, M4 allosteric agonist project, cell-based, HEK293 M4/GIRK, BTC-AM (AID 625;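 active = fluorescence slope after compound addition differing from the mean of all tested samples at 99.7% confidence, mostly higher but some lower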;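 also: thallium influx through GIRK channels coupled to M4 in HEK293 cells with BTC-AM dye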). To be noted: at 10 µM, actives lie on both sides. The method, boiled down: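 Material: HEK293 cells with M4 receptor and GIRK channels; Times: cells overnight at 37 °C, BTC-AM loading 1 h, reads 2 min total; Technique: kinetic BTC-AM fluorescence sampled at 1 Hz, 10 s pre-addition baseline; Read-out basis: slope over 15–24 s of trace normalized to starting intensity; Controls: carbachol positive, DMSO negative.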

Assay [8] is described as follows: inhibitors of larval lipid processing in zebrafish, primary screen, whole organism, PED6 fluorescence, gall bladder and intestine (AID 686;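 active = a full or partial loss of lipid-probe fluorescence in the fish gall bladder, intestine or both, judged by eye; inactive = no fluorescence loss, or compound toxic to the fish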;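 also: larvae 5 to 7 days old with five fish per well; signal comes from phospholipase A2 cleavage of quenched PED6 carried via bile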). To be noted: Zebrafish larvae PED6 lipid processing, fluorescence scoring; screened at 20 µM (by protocol). In a few lines: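 Incubation: overnight exposure of larvae to compound plus PED6 / Test system: live zebrafish larvae aged 5-7 days, whole organism / Amount: 5 larvae per well / Read-out basis: visual per-well fluorescence inhibition score / Signal: visual fluorescence microscopy scoring of gall bladder, gut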

Assay [9] in a line: inhibitors of Chlamydomonas gravitaxis, primary screen, whole organism, Chlamydomonas reinhardtii, WT vs cilia-less mutant, absorbance, 96-well (AID 463189;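 active = inhibition at or above 50% relative to wild type and mutant plate controls; inactive = inhibition below 50%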;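 also: 0% = wild type cc124 cells in DMSO and 100% = ciliumless bld1 mutant cells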). As to conditions: OD600 absorbance, 2 days, at 10 µM, stronger effect = higher value.
[10] abbreviates: measured here: cell density z-score.
The mark [11] stands for this setting: measured here: nuclear c-Myc green intensity z-score.
Where [12] appears, read: measured here: nuclear pErk red intensity z-score, stronger effect = higher value.

Consider twelve compounds from PubChem BioAssay.

Structures are written as SMILES. Calls of active or inactive are those of the source.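 The calls were made as follows, unless noted: active = compounds giving at least 50% inhibition in the cell-based MKP-3 phosphatase rescue imaging test; inactive = the rest.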

Chain of Muscarinic acetylcholine receptor M4 (Homo sapiens) (P08173 whole entry, looked up): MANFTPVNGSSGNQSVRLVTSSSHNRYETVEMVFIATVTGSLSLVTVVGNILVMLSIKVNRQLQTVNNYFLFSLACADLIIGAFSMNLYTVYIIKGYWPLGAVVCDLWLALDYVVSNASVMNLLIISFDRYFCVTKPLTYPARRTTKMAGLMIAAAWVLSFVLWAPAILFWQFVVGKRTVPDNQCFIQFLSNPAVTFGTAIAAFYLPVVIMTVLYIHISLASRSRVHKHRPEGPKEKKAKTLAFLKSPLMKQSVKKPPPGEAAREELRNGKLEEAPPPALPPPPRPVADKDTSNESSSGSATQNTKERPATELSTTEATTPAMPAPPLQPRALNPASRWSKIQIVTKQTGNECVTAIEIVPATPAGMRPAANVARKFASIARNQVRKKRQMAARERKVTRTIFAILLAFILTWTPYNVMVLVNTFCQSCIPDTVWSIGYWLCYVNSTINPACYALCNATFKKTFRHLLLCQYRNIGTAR
Chain of Voltage-gated potassium channel subunit beta-2 (Rattus norvegicus) (P62483 whole entry, looked up): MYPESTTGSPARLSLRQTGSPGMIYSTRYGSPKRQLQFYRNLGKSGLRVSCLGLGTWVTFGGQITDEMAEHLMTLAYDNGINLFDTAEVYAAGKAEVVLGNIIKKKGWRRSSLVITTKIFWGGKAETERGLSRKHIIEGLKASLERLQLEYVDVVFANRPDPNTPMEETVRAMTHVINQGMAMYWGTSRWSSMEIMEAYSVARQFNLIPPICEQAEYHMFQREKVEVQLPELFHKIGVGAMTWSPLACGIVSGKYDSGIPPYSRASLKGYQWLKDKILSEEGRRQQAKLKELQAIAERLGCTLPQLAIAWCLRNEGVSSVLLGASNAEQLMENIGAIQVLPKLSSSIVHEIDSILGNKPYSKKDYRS

For `CC(=O)c1ccc(C#CC(C)(C)O)s1`, the cell count in assay [1] turned out to be 496. In addition, the inhibition (in general, the drop in the measured response relative to a control, in per cent) in [1] was -2.5% (inactive); in assay [2], -51.1% (inactive); in assay [4], -3.97% (inactive); in [9], -7.15% (inactive). In assay [2], this compound showed a nuclei count of 126%. The values for the z-score in assay [3] (setting [10]), in assay [3] (setting [11]) and in assay [3] (setting [12]) were -0.749, 0.398 and 0.00406, respectively. Besides, the fluorescence slope in assay [5] was -0.386 (inactive); in assay [7], 0.00521 (inactive). Also, in assay [6], the NADPH fluorescence slope was -7.4e-05 (inactive). Moreover, the outcome in assay [8] was inactive.
Take `CCOC(=O)c1[nH]c2ccc(F)cc2c1NC(=O)CCN1CCSCC1`: the cell count in [1] stood at 617. Moreover, the inhibition in [1] was -1.1% (inactive); in assay [2] it was -124% (inactive); in [4], 1.42% (inactive); in assay [9] it was -7.59% (inactive). The same compound displayed a nuclei count in [2] of 130%. Further, the results for the z-score in assay [3] (setting [10]), in assay [3] (setting [11]) and in assay [3] (setting [12]) were -0.422, 0.0168 and 1.05, respectively. Also, the fluorescence slope in [5] is -0.455 (inactive); in assay [7], 0.00431 (inactive). The NADPH fluorescence slope in assay [6] was -0.000125 (inactive). Further, the result in assay [8] was inactive.
As for `N#Cc1nc(COc2ccccc2F)oc1NCCCn1ccnc1`, the cell count in assay [1] was 465. Further, the inhibition in assay [1] was -4% (inactive); in assay [2], -87.7% (inactive); in assay [4] it was -0.624% (inactive); in assay [9], -8.85% (inactive). Moreover, the nuclei count in [2] was 136%. Also, the figures for the z-score in [3] (setting [10]), in assay [3] (setting [11]) and in assay [3] (setting [12]) were -0.925, 1.53 and 1.43, respectively. Moreover, the fluorescence slope was -0.414 (inactive) in [5] and 0.00507 (inactive) in [7]. In addition, in [6], the NADPH fluorescence slope is -2.3e-05 (inactive). Moreover, in [8], the compound was called inactive.
As for `CC(C)CSc1nc(N2CCOCC2)c2c(c1C#N)CC(C)(C)SC2`, the cell count in [1] came out at 574. Besides, the inhibition in assay [1] was -6% (inactive); in assay [2] it was -69.8% (inactive); in [4], -5.81% (inactive); in assay [9], 25.7% (inactive). The compound also returned a nuclei count in assay [2] of 145%. Further, the figures for the z-score in assay [3] (setting [10]), in [3] (setting [11]) and in [3] (setting [12]) were -0.439, -0.915 and -0.541, respectively. In addition, the figures for the fluorescence slope in assay [5] and in assay [7] were -0.424 (inactive) and 0.00667 (inactive), respectively. Further, in assay [6], the NADPH fluorescence slope was -8.1e-05 (inactive). Further, the compound was classed as inactive in [8].
`CCCc1cc(=O)oc2c(C)c(O)c(CN3CCCCC3)cc12`: in assay [1], the cell count is 657. Also, the inhibition in assay [1] was -2.4% (inactive); in assay [2], -23.3% (inactive); in assay [4], 1.04% (inactive); in assay [9], 0.97% (inactive). In assay [2], this compound returned a nuclei count of 157%. For the same compound, the z-score in assay [3] (setting [10]) is -0.426; in assay [3] (setting [11]), -0.355; in [3] (setting [12]) it was 0.314. Moreover, the fluorescence slope in assay [5] was -0.00538 (inactive); in assay [7] it was 0.00467 (inactive). In addition, the NADPH fluorescence slope in assay [6] is -1.8e-06 (inactive). Also, the compound was classed as inactive in [8].
For `CCN(CC)c1nc(-c2cccc(OC)c2O)nc2ccccc12`, the cell count in assay [1] stood at 624. The inhibition is -3.5% (inactive) in assay [1], -45.9% (inactive) in assay [2], 4.37% (inactive) in assay [4] and 15.7% (inactive) in assay [9]. Besides, in assay [2], the nuclei count was 171%. Besides, the z-score in assay [3] (setting [10]) was -1.06; in assay [3] (setting [11]) it was -1.37; in assay [3] (setting [12]), 0.629. Besides, the values for the fluorescence slope in assay [5] and in assay [7] were -0.5 (inactive) and 0.005 (inactive), respectively. Also, the NADPH fluorescence slope in assay [6] is -9.9e-05 (inactive). Besides, in assay [8], the compound was classed as inactive.
With `CCN(CC)CCCN1C(=O)C(=O)/C(=C(/O)c2ccccc2)C1c1cc(OC)ccc1OC` (stereo unspecified), the cell count in [1] was 414. In addition, the inhibition in [1] was -1.4% (inactive); in [2] it was -75.8% (inactive); in assay [4] it was 1.48% (inactive); in assay [9], 32.7% (inactive). For the same compound, the nuclei count in assay [2] was 153%. Further, the z-score is -0.00303 in assay [3] (setting [10]), -1.03 in assay [3] (setting [11]) and 1.76 in [3] (setting [12]). In addition, the figures for the fluorescence slope in assay [5] and in [7] were -0.469 (inactive) and 0.00498 (inactive), respectively. Besides, in [6], the NADPH fluorescence slope was -0.000138 (inactive). Besides, the call in assay [8] was inactive.
`CN(C)c1ccc(NC(=O)c2sc(SCC(=O)Nc3nccs3)nc2N)cc1`: the cell count in assay [1] is 700. In addition, the inhibition is -11.3% (inactive) in assay [1], 0.8% (inactive) in assay [2], 1.98% (inactive) in [4] and -7.49% (inactive) in assay [9]. The nuclei count in assay [2] came to 179%. Moreover, the z-score in assay [3] (setting [10]) was -1.08; in assay [3] (setting [11]), 1.63; in [3] (setting [12]), 0.495. Further, the fluorescence slope is -0.491 (inactive) in [5] and 0.00686 (inactive) in assay [7]. The NADPH fluorescence slope in assay [6] was -9e-05 (inactive). Besides, the result in assay [8] was inactive.
As for `N#CC(C#N)C(c1ccsc1)c1c(-c2ccccc2)[nH][nH]c1=O` (stereo unspecified), the cell count in assay [1] was determined as 712. The inhibition in assay [1] is -0.5% (inactive); in assay [2] it was -88.8% (inactive); in [4], -4.27% (inactive); in assay [9] it was 3.19% (inactive). Besides, in assay [2], the nuclei count turned out to be 169%. Moreover, the z-score in assay [3] (setting [10]) was 0.118; in [3] (setting [11]) it was -0.0424; in [3] (setting [12]), 0.886. The fluorescence slope in assay [5] was -0.495 (inactive); in [7], 0.00622 (inactive). The NADPH fluorescence slope in [6] is -6.9e-05 (inactive). Moreover, in assay [8], the compound was classed as inactive.
As for `Cc1nn(CC(=O)NCCN2CCOCC2)c(=O)c2ccccc12`, the cell count in [1] was determined as 472. For the same compound, the inhibition was 4.4% (inactive) in assay [1], -0.8% (inactive) in assay [2], 5.95% (inactive) in assay [4] and 27.9% (inactive) in assay [9]. This compound had a nuclei count in [2] of 116%. Also, the z-score was -1.02 in assay [3] (setting [10]), -0.0587 in assay [3] (setting [11]) and 0.79 in assay [3] (setting [12]). The fluorescence slope in assay [5] was -0.469 (inactive); in assay [7], 0.00615 (inactive). Moreover, the NADPH fluorescence slope in assay [6] was -3.4e-05 (inactive). Moreover, the result in [8] was inactive.
In the case of `C=CCOc1ccc(/C(O)=C2/C(=O)C(=O)N(CCCN3CCOCC3)C2c2ccc(OC)cc2)cc1` (stereo unspecified), the cell count in [1] is 409. In addition, the inhibition in assay [1] is -10.2% (inactive); in [2], -115% (inactive); in [4], 14% (inactive); in assay [9], 25.3% (inactive). The compound further showed a nuclei count in assay [2] of 131%. Moreover, the z-score in assay [3] (setting [10]) is 0.861; in [3] (setting [11]) it was -1.19; in assay [3] (setting [12]), 0.613. Further, the fluorescence slope in assay [5] was -0.455 (inactive); in assay [7], 0.00475 (inactive). Also, the NADPH fluorescence slope in [6] is -0.000145 (inactive). Moreover, the compound was called inactive in assay [8].
In the case of `CCCCN1C(=O)C(O)=C(C(C)=O)C1c1ccc(OC)cc1OC` (stereo unspecified), in assay [1], the cell count came to 479. Also, the inhibition in assay [1] was -4.2% (inactive); in [2], -323% (inactive); in assay [4], -7.28% (inactive); in [9], -3.96% (inactive). The nuclei count in [2] turned out to be 189%. Also, the z-score is 0.403 in [3] (setting [10]), -0.372 in [3] (setting [11]) and 1.98 in [3] (setting [12]). Further, the fluorescence slope in assay [5] was -0.464 (inactive); in assay [7], 0.00466 (inactive). Also, the NADPH fluorescence slope in [6] is -4.3e-05 (inactive). In addition, the call in assay [8] was inactive.
